The record followed here is ChEMBL document CHEMBL3217620, “Relative impact of 3- and 5-hydroxyl groups of cytosporone B on cancer cell viability” (Medchemcomm, 2013).

Active and inactive are the calls of the source. No cut-off for these calls is given here.

The target in experiment [1] is Nuclear receptor subfamily 4immunitygroup A member 1 (Homo sapiens) (UniProt P22736). The experiment can be described thus: Binding affinity to human recombinant N-terminal His6-tagged NR4A1 LBD expressed in Escherichia coli BL21 at 100 uM by NMR spectroscopy.
In experiment [2] the test system is NCI-H460. The experiment can be described thus: Induction of apoptosis in human H460 cells assessed as PARP cleavage at 10 uM after 8 hrs by SDS-PAGE. It is filed as functional, cell-based. The essentials:
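H460 cells in serum-free RPMI-1640, attached 12 h, then given 10 μM compound for 8 h. Lysed in Tris-HCl pH 7.9 buffer with NaCl, EDTA, Triton X-100 and protease inhibitors. Run on 12% SDS-PAGE, blotted to nitrocellulose, probed overnight at 4 °C with rabbit polyclonal anti-PARP, then HRP anti-rabbit IgG. ECL detection; β-actin reprobe as loading control.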

For experiment [3], the system named is NCI-H460. The experiment can be described thus: Induction of apoptosis in human H460 cells assessed as DNA fragmentation at 10 uM after 8 hrs by DAPI staining-based confocal microscopy relative to control. It is filed as functional. The essentials:
(§1)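 H460 cells in serum-free RPMI-1640 on coverslips, attached 12 h, given 10 μM compound for 8 h. Fixed in 3.7% paraformaldehyde, permeabilized in 0.3% Triton X-100/PBS, blocked in 3% BSA, DAPI-stained and viewed by fluorescence microscopy. Cells with nuclear fragmentation and/or chromatin condensation scored in 300-cell fields; mean of triplicates ± SD.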

The subject of experiment [4] is BGC-823. Put plainly: Induction of apoptosis in human BGC823 cells assessed as procaspase9 cleavage at 15.5 uM after 48 hrs. It is filed as functional.
Experiment [5] concerns BGC-823. The experiment can be described thus: Induction of apoptosis in human BGC823 cells assessed as mitochondrial cytochrome c release at 15.5 uM after 48 hrs. It counts as functional.
For experiment [6], the system named is BGC-823. The experiment can be described thus: Induction of apoptosis in human BGC823 cells assessed as nuclear DNA condensation at 15.5 uM after 48 hrs. It counts as functional.
In experiment [7] the target is Nuclear receptor subfamily 4immunitygroup A member 1 (Homo sapiens) (UniProt P22736). The experiment can be described thus: Induction of translocation of NR4A1 from nucleus to cytoplasm in human H460 cells at 10 uM after 8 hrs by DAPI staining-based confocal microscopy relative to control. It counts as cell-based. The gist of the method: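 Serum-starved H460 cells grown overnight on coverslips, treated 8 h with 10 µM compound or vehicle. Fixed (3.7% paraformaldehyde), permeabilized (0.3% Triton X-100, 10 min), blocked in 3% BSA. Stained with rabbit monoclonal anti-NR4A1 and Alexa Fluor 594 anti-rabbit IgG, nuclei with DAPI. Overlaid confocal images used to judge NR4A1 localization.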

Experiment [8] has as its system NCI-H460. Put plainly: Induction of apoptosis in human H460 cells assessed as chromatin condensation at 10 uM after 8 hrs by relative to control. It is filed as functional. The gist of the method:
as §1

In experiment [9] the test system is LNCaP. The experiment can be described thus: Cytotoxicity against human LNCAP cells at 20 uM after 72 hrs by MTT assay. It is filed as functional. The gist of the method: (§2)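 LNCaP cells at 5×10^3/well in RPMI-1640 with 10% FBS, attached 24 h. Treated 72 h with compound at 1–20 µM or DMSO alone (0.2% final). Viability by MTT per kit protocol. Points are means of six replicates ± SD; IC₅₀ interpolated from dose–response curves.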
(In general: Tetrazolium dyes change colour on reduction, which living cells bring about.)

For experiment [10], the target named is Nuclear receptor subfamily 4immunitygroup A member 1 (Homo sapiens) (UniProt P22736). Put plainly: Binding affinity to NR4A1 (unknown origin) at 0.1 uM by luciferase reporter gene assay relative to control.
Experiment [11] is described as follows: Cytotoxicity against human H460 cells after 72 hrs by MTT assay. It is filed as functional, cell-based. The conditions noted are these: NCI-H460, 72 h. The gist of the method: (§3)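 NCI-H460 NSCLC cells, […] exponentially growing cells/well, seeded and left overnight. Compound added at 0.1, 1.0 and 10 μM (vehicle DMSO, 0.1% final) in RPMI-1640 with 10% FBS for 72 h. MTT then added at 0.5 mg/mL for 4 h, formazan dissolved in DMSO, absorbance read at 490 nm.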

The nature of experiment [12]: Cytotoxicity against human H460 cells at 20 uM after 72 hrs by MTT assay. It counts as functional. The conditions noted are these: NCI-H460, 72 h.
Experiment [13] in a line: Cytotoxicity against human H460 cells assessed as cell viability at 10 uM after 72 hrs by MTT assay. It counts as functional. The note with it: NCI-H460, 72 h, read-out: Activity. The essentials: as §3
Experiment [14] deals with LNCaP. The experiment can be described thus: Cytotoxicity against human LNCAP cells after 72 hrs by MTT assay. It is filed as functional, cell-based. The gist of the method:
as §2

In experiment [15] the test system is LNCaP. Put plainly: Cytotoxicity against human LNCAP cells after 72 hrs. It counts as functional, cell-based.
Experiment [16] can be described thus: Cytotoxicity against human H460 cells after 48 hrs by MTT assay. It is filed as functional, cell-based. The note with it: NCI-H460, 48 h.
Experiment [17] deals with Nuclear receptor subfamily 4immunitygroup A member 1 (Homo sapiens) (UniProt P22736). The experiment can be described thus: Binding affinity to human recombinant N-terminal His6-tagged NR4A1 LBD expressed in Escherichia coli BL21 by isothermal titration calorimetry. For orientation: Isothermal titration calorimetry measures the heat released or taken up as one component is titrated into another.

Experiment [18] shares this target. Put plainly: Binding affinity to human recombinant N-terminal His6-tagged NR4A1 LBD expressed in Escherichia coli BL21 at 50 uM by NMR spectroscopy.

Sequence of Nuclear receptor subfamily 4immunitygroup A member 1 (Homo sapiens) (P22736 whole entry, the tested form may be a part): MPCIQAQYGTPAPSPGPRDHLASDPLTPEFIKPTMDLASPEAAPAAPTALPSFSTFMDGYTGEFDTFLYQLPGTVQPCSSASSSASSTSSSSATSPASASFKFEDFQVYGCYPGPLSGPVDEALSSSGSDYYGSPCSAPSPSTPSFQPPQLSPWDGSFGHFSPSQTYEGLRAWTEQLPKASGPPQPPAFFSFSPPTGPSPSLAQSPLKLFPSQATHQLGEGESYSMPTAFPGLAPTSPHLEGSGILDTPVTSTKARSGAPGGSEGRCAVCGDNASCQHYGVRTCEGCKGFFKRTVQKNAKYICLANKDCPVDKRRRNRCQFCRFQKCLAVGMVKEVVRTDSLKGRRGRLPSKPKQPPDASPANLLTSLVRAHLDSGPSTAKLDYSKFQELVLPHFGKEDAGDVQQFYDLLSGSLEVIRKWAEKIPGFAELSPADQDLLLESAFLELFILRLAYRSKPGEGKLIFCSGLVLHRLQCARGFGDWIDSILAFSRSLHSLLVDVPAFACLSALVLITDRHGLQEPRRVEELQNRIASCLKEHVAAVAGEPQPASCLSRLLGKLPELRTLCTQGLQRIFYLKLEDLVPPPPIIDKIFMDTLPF

By inhibition is commonly meant the drop in the measured response relative to a control, in per cent. A high value points to a response far below the control. The term IC50 denotes the concentration that gives 50% inhibition. Low readings indicate inhibition by little substance, high ones a need for much substance. Take `CCCCCCCC(=O)c1c(O)cc(O)cc1CC(=O)OCC` [CYTOSPORONE B]: the outcome in experiment [1], in experiment [2] and in experiment [7] was Active. For the same compound, the “fold change (FC)” value in experiment [3] and in experiment [8] was 4.4 throughout. Further, the Activity in [4], in experiment [5] and in [6] was 63% throughout. The inhibition at 20 µM is 76% in experiment [9] and 88% in [12]. For the same compound, the Ratio in experiment [10] amounted to 12.5. In addition, the half-inhibitory concentration (IC50) was 15.3 µM in [11] and 13.4 µM in experiment [14]. The viability at 10 µM in experiment [13] stood at 50%.
Consider `FC(F)(F)c1ccc(C(c2c[nH]c3ccccc23)c2c[nH]c3ccccc23)cc1`, for which the outcome in [2] and in experiment [7] was Active. Also, the “fold change (FC)” value in experiment [3] and in experiment [8] was 3.7 each time. The half-maximal inhibitory concentration (IC50) in [15] came to 5 µM; in experiment [16], 7.7 µM; in [11], 4.6 µM; in experiment [14], 9.7 µM. Moreover, at 20 µM the inhibition in experiment [9] was 97%. Moreover, in experiment [13], the viability at 10 µM was determined as 90%.
For `CCCCCCCC(=O)c1c(CC(=O)OCC)cc(OC)cc1OC`, the result in experiment [17], in [18] and in experiment [7] was inactive. Further, in [2], the outcome was Active. The inhibition at 20 µM in experiment [9] amounted to 14%; in experiment [12], 11%. Besides, the IC50 in experiment [11] was above 20 µM. Also, the viability at 10 µM in experiment [13] amounted to 24%.
`CCCCCCCC(=O)c1c(O)cc(OC)cc1CC(=O)OCC`: the result in experiment [18], in [2] and in [7] was Active. Besides, the “fold change (FC)” value in experiment [3] and in experiment [8] was 5.1 in each case. Besides, the inhibition at 20 µM in [9] was found to be 80%; in experiment [12], 75%. For the same compound, the IC50 came to 15.9 µM in experiment [11] and 11.4 µM in experiment [14]. Also, the viability at 10 µM in [13] stood at 22%.
